This note sets out measurements from ChEMBL document CHEMBL1124220 (J Med Chem, 1988).

Assay [1] is filed under the species Oryctolagus cuniculus. The experiment in a line: In vitro agonist angiotensin II like activity was measured in the rabbit aorta strip assay. It counts as functional. Summed up: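 Isolated rabbit aortic strips in vitro. Agonist (AII-like) activity expressed as percent of the activity of AII.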
Assay [2] concerns Rattus norvegicus. The experiment in a line: In vivo agonist angiotensin II like activity was measured in rat blood pressure assay. It counts as functional. Further details: concentration or dose not given beside the values. A digest of the protocol:
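Rat blood pressure in vivo. Residual AII-like activity read as the pressor rise (mmHg) after a 1-μg intravenous bolus of compound. Mean of at least five tests with standard error.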

SMILES strings stand for the structures. Non-standard residues stand in square brackets, D forms with d. Residues, ends and D or L forms follow the SMILES beside them. Aib = CC(C)(N)C(=O)O; Sar = CNCC(=O)O

Take `CC[C@H](C)[C@H](NC(=O)[C@@H]1CCCN1C(=O)[C@@H](Cc1c[nH]cn1)NC(=O)[C@@H](NC(=O)[C@H](Cc1ccc(O)cc1)NC(=O)[C@@H](NC(=O)[C@H](CCCN=C(N)N)NC(=O)CNC)C(C)C)[C@@H](C)CC)C(=O)O`: the Activity in assay [1] is 0%. With `CC[C@H](C)[C@H](NC(=O)[C@H](Cc1ccc(O)cc1)NC(=O)[C@@H](NC(=O)[C@H](N)CCCCN)C(C)C)C(=O)N[C@@H](Cc1c[nH]cn1)C(=O)N1CCC[C@H]1C(=O)N[C@@H](Cc1ccccc1)C(=O)O`, the Activity in assay [2] is 23%. As for `CC[C@H](C)[C@H](NC(=O)[C@H](Cc1ccc(O)cc1)NC(=O)[C@@H](NC(=O)[C@@H](N)CCCN)C(C)C)C(=O)N[C@@H](Cc1c[nH]cn1)C(=O)N1CCC[C@H]1C(=O)N[C@@H](Cc1ccccc1)C(=O)O`, the Activity in assay [2] was 3%. Take `CC[C@H](C)[C@H](NC(=O)[C@H](Cc1ccc(O)cc1)NC(=O)[C@@H](NC(=O)[C@H](CCCN=C(N)N)NC(=O)[C@@H](N)CC(=O)O)C(C)C)C(=O)N[C@@H](Cc1cncn1C)C(=O)N1CCC[C@H]1C(=O)N[C@@H](Cc1ccccc1)C(=O)O`: the Activity in assay [2] is on record as 0.05%. In turn, `CC[C@H](C)[C@H](NC(=O)[C@H](Cc1ccc(O)cc1)NC(=O)[C@@H](NC(=O)[C@@H](N)CCCCN)C(C)C)C(=O)N[C@@H](Cc1c[nH]cn1)C(=O)N1CCC[C@H]1C(=O)N[C@@H](Cc1ccccc1)C(=O)O` showed an Activity in assay [2] of 3%. The same measure, in the same setting: with `CC[C@H](C)[C@H](NC(=O)[C@H](Cc1ccc(O)cc1)NC(=O)[C@@H](NC(=O)[C@@H](C)N)C(C)C)C(=O)N[C@@H](Cc1c[nH]cn1)C(=O)N1CCC[C@H]1C(=O)N[C@@H](Cc1ccccc1)C(=O)O` the figure was 48%; with `CC[C@H](C)[C@H](NC(=O)[C@H](Cc1ccc(O)cc1)NC(=O)[C@@H](NC(=O)[C@H](N)CCCCN=C(N)N)C(C)C)C(=O)N[C@@H](Cc1c[nH]cn1)C(=O)N1CCC[C@H]1C(=O)N[C@@H](Cc1ccccc1)C(=O)O`, 11%. For `CC[C@H](C)[C@H](NC(=O)[C@@H]1CCCN1C(=O)[C@H](Cc1c[nH]cn1)NC(=O)[C@@H](NC(=O)[C@H](Cc1ccc(O)cc1)NC(=O)[C@@H](NC(=O)[C@H](C)N)C(C)C)[C@@H](C)CC)C(=O)O`, in assay [1], the Activity is listed as 0%.

With `CC[C@H](C)[C@H](NC(=O)[C@H](Cc1ccc(O)cc1)NC(=O)[C@@H](NC(=O)[C@H](CCCN=C(N)N)NC(=O)[C@@H](N)CC(=O)O)C(C)C)C(=O)N[C@@H](Cc1cn(C)cn1)C(=O)N1CCC[C@H]1C(=O)N[C@@H](Cc1ccccc1)C(=O)O`, the Activity in assay [2] was 5%. In the case of `CC[C@H](C)[C@H](NC(=O)[C@@H]1CCCN1C(=O)[C@H](Cc1c[nH]cn1)NC(=O)[C@@H](NC(=O)[C@H](Cc1ccc(O)cc1)NC(=O)[C@@H](NC(=O)C(C)(C)N)C(C)C)[C@@H](C)CC)C(=O)O` (H-[Aib]VYIHPI-OH), the Activity in assay [1] is recorded as 0%. In turn, `CC[C@H](C)[C@H](NC(=O)[C@H](Cc1ccc(O)cc1)NC(=O)[C@@H](NC(=O)[C@H](CCCN=C(N)N)NC(=O)CNC)C(C)C)C(=O)N[C@@H](CC(=O)O)C(=O)N1CCC[C@H]1C(=O)N[C@H](C(=O)O)[C@@H](C)O` (H-[Sar]RVYIDPT-OH) yielded an Activity in assay [1] of 0%. The compound `CC[C@H](C)[C@H](NC(=O)[C@H](Cc1ccc(O)cc1)NC(=O)[C@@H](NC(=O)[C@H](CCCN=C(N)N)NC(=O)CNC)C(C)C)C(=O)N[C@@H](Cc1c[nH]cn1)C(=O)N1CCC[C@H]1C(=O)N[C@H](C(=O)O)[C@@H](C)O` (H-[Sar]RVYIHPT-OH) displayed an Activity in assay [1] of 0.6%.

In assay [1], `CC[C@H](C)[C@H](NC(=O)[C@@H]1CCCN1C(=O)[C@H](CCCCN)NC(=O)[C@@H](NC(=O)[C@H](Cc1ccc(O)cc1)NC(=O)[C@@H](NC(=O)[C@H](CCCN=C(N)N)NC(=O)CNC)C(C)C)[C@@H](C)CC)C(=O)O` (H-[Sar]RVYIKPI-OH) came in with an Activity of 0%.

Regarding `CC[C@H](C)[C@H](NC(=O)[C@H](Cc1ccc(O)cc1)NC(=O)[C@@H](NC(=O)CN(C)C(=O)CNC)C(C)C)C(=O)N[C@@H](Cc1c[nH]cn1)C(=O)N1CCC[C@H]1C(=O)N[C@H](C(=O)O)[C@@H](C)O` (H-[Sar][Sar]VYIHPT-OH), the Activity in assay [1] is recorded as 0%.
